Test results published in ChEMBL document CHEMBL1781924, “Inhibitors of the NF-kappaB activation pathway from Cryptocarya rugulosa” (J Nat Prod, 2009).
Active and inactive are the calls of the source. The calls are words filed in the database; no cut-off is given here.

How the values were obtained:
K562 [1] = test: Cytotoxicity against human K562 cells; format: functional, cell-based
OCI-Ly3 [2] = test: Induction of IkappaB in human OCI-LY3 cells assessed as fold increase in luciferase reporter gene after 10 hrs; format: functional, cell-based; settings: TDE = time-dependent effect
OCI-Ly3 [3] = test: Induction of IkappaB in human OCI-LY3 cells assessed as fold increase in luciferase reporter gene; format: functional, cell-based
OCI-Ly3 [4] = test: Induction of IkappaB in human OCI-LY3 cells assessed as fold increase in luciferase reporter gene at 16 uM; format: functional, cell-based
K562 [5] = test: Cytotoxicity against doxorubicin-resistant human K562 cells; format: functional, cell-based
KB = test: Cytotoxicity against human KB cells; format: functional, cell-based
OCI-Ly3 [6] = test: Induction of IkappaB in human OCI-LY3 cells assessed as fold increase in luciferase reporter gene at 11 uM; format: functional, cell-based
[7] = molecular target: T1, Inhibitor of nuclear factor kappa-B kinase subunit beta (Homo sapiens) (UniProt O14920); test: Inhibition of IKK-beta in human OCI-LY19 cells assessed as decrease in renilla values at 10 ug/ml after 10 hrs by IkB-photinus/Renilla assay; format: cell-based
T1 sequence (whole entry): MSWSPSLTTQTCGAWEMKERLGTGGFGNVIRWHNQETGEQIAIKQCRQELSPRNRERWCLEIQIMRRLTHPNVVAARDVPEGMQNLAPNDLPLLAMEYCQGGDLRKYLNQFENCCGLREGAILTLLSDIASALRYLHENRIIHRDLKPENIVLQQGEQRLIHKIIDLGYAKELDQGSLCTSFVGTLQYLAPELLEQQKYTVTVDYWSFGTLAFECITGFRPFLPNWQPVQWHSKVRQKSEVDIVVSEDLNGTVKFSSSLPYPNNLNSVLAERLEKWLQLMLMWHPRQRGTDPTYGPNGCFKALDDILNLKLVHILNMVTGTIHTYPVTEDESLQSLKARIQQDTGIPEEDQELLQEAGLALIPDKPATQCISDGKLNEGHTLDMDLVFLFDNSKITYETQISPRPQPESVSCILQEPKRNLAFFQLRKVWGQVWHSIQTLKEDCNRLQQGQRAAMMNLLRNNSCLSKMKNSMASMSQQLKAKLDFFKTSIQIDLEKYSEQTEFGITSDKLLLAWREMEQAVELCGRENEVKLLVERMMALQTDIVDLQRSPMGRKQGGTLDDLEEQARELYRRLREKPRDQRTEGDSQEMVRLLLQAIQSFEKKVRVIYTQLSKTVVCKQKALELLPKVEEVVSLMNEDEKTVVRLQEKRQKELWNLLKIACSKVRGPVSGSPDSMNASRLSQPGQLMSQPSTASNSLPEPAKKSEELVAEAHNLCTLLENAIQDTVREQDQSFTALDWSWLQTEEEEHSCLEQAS
Summary of the method: (§1)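 OCI-Ly3, OCI-Ly10 and OCI-Ly19 cells stably coexpressing an IκB-Photinus fusion reporter and unmodified Renilla luciferase, in phenol red-free IMDM with 20% heparinized human plasma. Cells were exposed to compound at 37 °C, 5% CO2 for 2.5, 5 or 10 h, then pelleted, lysed and given dual luciferase substrates. Photinus/Renilla ratio and Renilla alone were normalized to the untreated control mean.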

[8] = molecular target: T1, Inhibitor of nuclear factor kappa-B kinase subunit beta (Homo sapiens); test: Inhibition of IKK-beta in human OCI-LY19 cells assessed as decrease in renilla values at 10 ug/ml after 2.5 to 10 hrs by IkB-photinus/Renilla assay; format: cell-based; summary of the method: as §1
[9] = molecular target: T1, Inhibitor of nuclear factor kappa-B kinase subunit beta (Homo sapiens); test: Inhibition of IKK-beta in human OCI-LY10 cells assessed as decrease in renilla values at 2.5 to 10 ug/ml after 10 hrs by IkB-photinus/Renilla assay; format: cell-based; summary of the method: as §1
[10] = molecular target: T1, Inhibitor of nuclear factor kappa-B kinase subunit beta (Homo sapiens); test: Inhibition of IKK-beta in human OCI-LY3 cells assessed as decrease in renilla values at 2.5 to 5 ug/ml after 10 hrs by IkB-photinus/Renilla assay; format: cell-based; settings: 5 to 10 ug/ml, in the assay text read “at 5 to 10 ug/ml” for “at 2.5 to 5 ug/ml”; summary of the method: as §1

Row | inhibition [7] | inhibition [8] | inhibition [9] | inhibition [10] | Compound | IC50 (K562 [1]) [µM] | Activity (OCI-Ly3 [2]) | Activity (OCI-Ly3 [3]) | Activity (OCI-Ly3 [4]) | IC50 (K562 [5]) [µM] | IC50 (KB) [µM] | Activity (OCI-Ly3 [6])
1 | – | – | – | – | O=C1C[C@@H]2/C(=C(O)\C=C\c3ccccc3)C(=O)C=C[C@@H]2O1 [CRYPTOCARYONE] | 1.8 | tde | Dose-dependent effect | Active | 1.8 | 1.8 | –
2 | inactive | Active | Active | Active | O=C(/C=C/C[C@@H]1CC=CC(=O)O1)CCc1ccccc1 | – | tde | Dose-dependent effect | – | – | – | Active
